Test results taken from ChEMBL document CHEMBL1156659, “Cycloartane triterpenoids from Astragalus bicuspis” (J Nat Prod, 2008).

Columns and labels:
Leishmania major = assay: Antileishmanial activity against Leishmania major DESTO promastigotes after 72 hrs; assay type: functional, organism-based
Procedure, shortened: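 Log-phase promastigotes grown at 22-25 °C in RPMI-1640 with 10% heat-inactivated FBS, seeded at 1 × 10^6 cells/mL. Compounds were taken from a 1 mg/mL stock (DMSO, then complete medium), serially diluted, and incubated 21-22 °C for 72 h. Viable parasites were counted microscopically in a Neubauer chamber, and IC50 was derived by curve fitting. Run in duplicate.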

NIH3T3 = assay: Cytotoxicity against mouse 3T3 cells after 72 hrs by MTT assay; assay type: cell-based
Procedure, shortened: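 Mouse fibroblasts were kept in DMEM with 5% FBS, penicillin and streptomycin at 37 °C under 5% CO2, seeded at 3 × 10^4 cells/mL, and left overnight. Fresh medium holding a compound concentration series was added for 72 h. MTT (2 mg/mL) was added for 4 h, then DMSO, and formazan was read at 540 nm. The value is the concentration giving 50% growth inhibition.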

[1] = Mus musculus, NIH3T3, 72 h, read-out: IC50

Structure (SMILES) | IC50 (Leishmania major) | IC50 (NIH3T3; [1]) [µM] | IC50 (NIH3T3; nih3t3) [µmol]
CC(C)(O)[C@@H]1CC[C@](C)([C@@H]2[C@@H](O)C[C@@]3(C)[C@@H]4C[C@H](O)[C@H]5C(C)(C)[C@@H](O)CC[C@@]56C[C@@]46CC[C@]23C)O1 | 108 µM | > 100 | 
C[C@@H]1C[C@@H]([C@H](O)CC2CC(=O)NC(=O)C2)C(=O)[C@@H](C)C1 [CYCLOHEXIMIDE] |  |  | 0.912
CO[C@H]1C[C@@H](C)[C@H]2[C@H](C[C@@]3(C)[C@@H]4C[C@H](O)[C@H]5C(C)(C)[C@@H](O[C@@H]6OC[C@@H](O)[C@@H](O)[C@H]6O)CC[C@@]56C[C@@]46CC[C@]23C)O1 | 93.65 µmol | 52.4 | 
N=C(N)c1ccc(OCCCCCOc2ccc(C(=N)N)cc2)cc1 [PENTAMIDINE] | 4.32 µmol |  | 
C[C@@H]1[C@H](O)[C@@H](C)/C=C/C=C/C=C/C=C/C=C/C=C/C=C/[C@H](O[C@@H]2O[C@H](C)[C@@H](O)[C@H](N)[C@@H]2O)C[C@@H]2O[C@](O)(C[C@@H](O)C[C@@H](O)[C@H](O)CC[C@@H](O)C[C@@H](O)CC(=O)O[C@H]1C)C[C@H](O)[C@H]2C(=O)O [AMPHOTERICIN B] | 0.54 µmol |  | 
C[C@@H]1C[C@@]2(O[C@H]3C[C@@]4(C)[C@@H]5C[C@H](O)[C@H]6C(C)(C)[C@@H](O[C@@H]7OC[C@@H](O)[C@@H](O)[C@H]7O)CC[C@@]67C[C@@]57CC[C@]4(C)[C@@H]13)O[C@H](O)[C@]1(C)O[C@H]21 | 64.35 µmol | > 100 | 
CC(C)(O)[C@@H]1CC[C@](C)([C@H]2[C@@H](O)C[C@@]3(C)[C@@H]4C[C@H](O)[C@H]5C(C)(C)[C@@H](O[C@@H]6OC[C@@H](O)[C@H](O)[C@H]6O)CC[C@@]56C[C@@]46CC[C@]23C)O1 | 56.51 µmol |  | 19.51
